Laboratory results: ChEMBL document CHEMBL1165971, “Structures and antimicrobial activities of pyridoacridine alkaloids isolated from different chromotypes of the ascidian Cystodytes dellechiajei” (2010)
Values after ≈ are worked out from the molar mass of the structure shown.

How the values were obtained:
[1] = system: Micrococcus luteus; test: Antibacterial activity against Micrococcus luteus after 24 hrs by liquid growth inhibition assay; assay type: functional
Method in brief: (§1)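 Liquid growth inhibition (NCCLS-based broth method). Compounds dissolved in DMSO and liquid medium, incubated with bacteria at 2 × 10^8 cells/mL in PB medium (Bacto-tryptone 1%, NaCl 0.5%, pH 7.5), 35 °C, 24 h, constant agitation. Triplicate wells. Growth read as absorbance at 620 nm; MIC taken as lowest concentration inhibiting growth.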

[2] = system: Escherichia coli; test: Antibacterial activity against Escherichia coli after 24 hrs by liquid growth inhibition assay; assay type: functional; method in brief: as §1

`N=C1C2=C(NCCC2=O)c2nccc3c2c1nc1ccc(O)cc13` [CYSTODIMINE B] gave an MIC [1] of 10.5 µM (≈ 3.32 µg/mL) and an MIC [2] of 2.6 µM (≈ 0.822 µg/mL).

Work on `O=C1c2c(O)ccnc2-c2nccc3c2c1nc1ccccc13` yielded an MIC [1] of 10.5 µM (≈ 3.14 µg/mL) and an MIC [2] of 2.6 µM (≈ 0.778 µg/mL).

In the case of `O=C1c2cccnc2-c2nccc3c2c1nc1ccccc13` [ASCIDIDEMIN], the MIC [1] is reported as 0.3 µM (≈ 0.085 µg/mL) and the MIC [2] is reported as 0.2 µM (≈ 0.0567 µg/mL).

`NCCc1c2c3c(ccnc3c3ncsc13)-c1ccccc1N2` gave an MIC [1] of 2.5 µM (≈ 0.796 µg/mL) and an MIC [2] of 2.5 µM (≈ 0.796 µg/mL).

In the case of `CC(=O)NCCc1c2c3c(ccnc3c3ncsc13)-c1ccccc1N2` [KUANONIAMINE D], the MIC [1] is reported as 17.4 µM (≈ 6.27 µg/mL) and the MIC [2] is reported as 2.2 µM (≈ 0.793 µg/mL).

Compound `NCCc1c2c(c3nccc4c3c1Nc1ccccc1-4)NC(=O)CS2` has an MIC [1] of 4.5 µM (≈ 1.57 µg/mL) and an MIC [2] of 1.1 µM (≈ 0.383 µg/mL).

`N=C1C2=C(NCCC2=O)c2nccc3c2c1nc1ccccc13` [CYSTODIMINE A] was tested, and the MIC [1] was 2.4 µM (≈ 0.721 µg/mL) and the MIC [2] was 1.2 µM (≈ 0.36 µg/mL).

`CC(=O)NCCc1c2c(c3nccc4c3c1Nc1ccccc1-4)NC(=O)CS2` [SHERMILAMINE B] was tested, and the MIC [1] was 8 µM (≈ 3.12 µg/mL) and the MIC [2] was 2 µM (≈ 0.781 µg/mL).

In the case of GENTAMICIN, the MIC [1] is reported as 0.02 µM and the MIC [2] is reported as 0.08 µM.
